From publication PMC9365243 (Chemical Science, 2022)

System: human monocyte-derived macrophages
Test: Fluorophore uptake, fluorescence microscopy of macrophages
Type: cell-based
Conditions: 30 μM, 3 h, 37 °C, fluorescence microscopy (λex 492 nm, λem 518 nm)
Outline: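 Human monocyte-derived macrophages were incubated for 3 h with 30 μM free fluorophore or fluorophore-labelled oligopeptide, with DMSO alone as negative control. Cells were then imaged by fluorescence microscopy in the green channel (λex = 492 nm, λem = 518 nm) and in light field to find where the fluorophore sat.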

uptake into cells (fluorophore localization): not able to penetrate the cell membrane
Compound: O=C(O)c1ccc2c(c1)C(=O)OC21c2ccc(O)cc2Oc2cc(O)ccc21 [5-FAM, 5-carboxy-fluorescein]
